From ChEMBL document CHEMBL1142156, “Pharmacokinetic interaction between voriconazole and methadone at steady state in patients on methadone therapy” (Antimicrob Agents Chemother, 2007)

Experiments:
Assay type in all cases: ADME, organism-based
[1] = test system: Homo sapiens; assay: Dose normalized AUC (0-24h) in opiate abstinence syndrome patient at 30 to 100 mg, po QD after 2 days; details: in vivo
Procedure, shortened: (§1)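 Male patients on individualized once-daily methadone (30-100 mg) sampled on day 2, before any coadministration. Plasma taken at 1, 2, 3, 4, 6, 8, 10, 12, 16 and 24 h postdose. (R)- and (S)-methadone quantified by chiral LC-MS/MS (range 5 to 500 ng/ml per enantiomer). Noncompartmental analysis: Cmax/Tmax observed, AUC0-24 by linear/log-trapezoidal method. Normalized lines scaled to a 100-mg dose.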

[2] = test system: Homo sapiens; assay: Dose normalized Cmax in opiate abstinence syndrome patient at 30 to 100 mg, po QD after 2 days; details: in vivo, 48 h; procedure, shortened: as §1
[3] = Dose normalized Tmax in opiate abstinence syndrome patient at 30 to 100 mg, po QD after 2 days; details: human, in vivo; procedure, shortened: as §1
[4] = AUC (0-24h) in opiate abstinence syndrome patient at 30 to 100 mg, po QD after 2 days; details: human, plasma; procedure, shortened: as §1
[5] = Cmax in opiate abstinence syndrome patient at 30 to 100 mg, po QD after 2 days; details: human, in vivo; procedure, shortened: as §1

| SMILES | AUC [1] [ng·h/mL] | Cmax [2] [ng/mL] | Tmax [3] [h] | AUC [4] [ng·h/mL] | Cmax [5] [ng/mL] |
| --- | --- | --- | --- | --- | --- |
| CCC(=O)C(C[C@H](C)N(C)C)(c1ccccc1)c1ccccc1 [ESMETHADONE] | 5730 | 366 | 1 | 4030 | 287 |
| CCC(=O)C(C[C@@H](C)N(C)C)(c1ccccc1)c1ccccc1 [LEVOMETHADONE] | 5540 | 322 | 1 | 4300 | 256 |
